The target in one experiment is T1, Adenosine deaminase (Bos taurus, UniProt P56658).
T1 sequence (P56658 whole entry): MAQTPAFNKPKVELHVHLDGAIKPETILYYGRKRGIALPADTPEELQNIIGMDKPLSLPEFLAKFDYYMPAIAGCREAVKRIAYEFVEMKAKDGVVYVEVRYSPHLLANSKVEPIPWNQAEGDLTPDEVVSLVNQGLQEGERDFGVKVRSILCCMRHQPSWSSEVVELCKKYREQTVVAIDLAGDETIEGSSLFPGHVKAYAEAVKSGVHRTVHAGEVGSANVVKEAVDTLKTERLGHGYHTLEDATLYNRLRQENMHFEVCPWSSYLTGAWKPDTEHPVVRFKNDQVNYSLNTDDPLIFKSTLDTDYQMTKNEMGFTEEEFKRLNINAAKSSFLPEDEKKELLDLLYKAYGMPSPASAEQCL
As to the kind of experiment: Inhibition of calf intestine adenosine deaminase. The method, boiled down: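 Calf intestine ADA, 2 × 10-3 unit per assay, at 25 °C and pH 7.4. Adenosine hydrolysis to inosine followed as change in optical density per unit time at 265 nm. Seven adenosine concentrations from 30 to 60 µM were run at each inhibitor level of 5 or 15 µM. Ki derived from Lineweaver–Burk plots (1/V vs 1/S).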

For another experiment, the system named is MCF7. Nature of the experiment: Cytotoxicity against human MCF7 cells after 5 days by MTT assay. Type of experiment: functional, cell-based. As to conditions: MCF7, 120 h. The method, boiled down: (§1)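 Cells seeded at 2000/well in complete RPMI1640 and left to attach overnight at 37 °C in 5% CO2. Drug added from 20 mM DMSO stocks, final 0.0001–100 µM, eight replicates each. Exposure was continuous for 5 days, then MTT added and formazan read at 550 nm. IC50 and IC100 taken against vehicle controls and day-0 growth. Three independent experiments.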
On the technique in general: Formazan colour is commonly taken as a measure of viable cells.

The nature of experiment [1]: Cytotoxicity against human MCF10A cells after 5 days by MTT assay. Type of experiment: cell-based. As to conditions: MCF-10A, 120 h. A digest of the protocol: as §1

Where only a bound is given, the exact number is not on record here.

Take `Nc1n[nH]c(=O)c2ncn([C@@H]3O[C@H](CO)[C@@H](O)[C@H]3O)c12`: the inhibitory constant (Ki) – broadly, the equilibrium dissociation constant of an inhibitor or competing ligand from its target – on Adenosine deaminase is 51.4 µM. Also, the results for the 50% inhibitory concentration (IC50) (in the experiment with MCF7; in experiment [1]) were 23.5 µM and 82.5 µM, respectively.
With `N/N=C(\N)c1c(C(=O)NN)ncn1[C@@H]1O[C@H](CO)[C@@H](O)[C@H]1O`, on Adenosine deaminase, the Ki is 26.5 µM.
In turn, `Nc1n[nH]c(=O)c2c1ncn2[C@@H]1O[C@H](CO)[C@@H](O)[C@H]1O` displayed a Ki at Adenosine deaminase of 10.6 µM. Further, the values for the IC50 (in the experiment with MCF7; in experiment [1]) were 27.5 µM and 82.5 µM, respectively.
On the same counts, the results for `Nc1n[nH]c(=O)c2ncn([C@H]3C[C@H](O)[C@@H](CO)O3)c12` are 52 µM, 97.5 µM and greater than 100 µM.
The like results for `Nc1n[nH]c(=O)c2c1ncn2[C@H]1C[C@H](O)[C@@H](CO)O1` were, in that order, 12.1 µM, greater than 100 µM and greater than 100 µM.

For the origin of these results see ChEMBL document CHEMBL1140722, “Inhibition of adenosine deaminase by analogues of adenosine and inosine, incorporating a common heterocyclic base, 4(7)-amino-6(5)H-imidazo[4,5-d]pyridazin-7(4)one” (J Med Chem, 2008).
